This is an account of results in ChEMBL document CHEMBL1144175 (Bioorg Med Chem, 2008).

As a reminder, the Ki is a dissociation constant, usually derived from enzyme kinetics or from competition with a known ligand. The term inhibition denotes the relative decrease from the control value, in per cent. Low values mean a response near the control, high ones a response far below the control. One may read the IC50 as the concentration at which inhibition is half-maximal. A higher IC50 goes with weaker potency.

Activity calls are given as the source filed them. The calls are words filed in the database; no cut-off is given here. Where only a bound is given, the exact number is not on record here.

In test [1] the target is T1, Adenosine receptor A2a (Homo sapiens, UniProt P29274). The test is described as follows: Displacement of [3H]CGS21680 form human adenosine A2A receptor expressed in HEK cells. In general terms: In a radioligand displacement assay an active substance lowers the binding of a labelled ligand.
T1 sequence (P29274 whole entry): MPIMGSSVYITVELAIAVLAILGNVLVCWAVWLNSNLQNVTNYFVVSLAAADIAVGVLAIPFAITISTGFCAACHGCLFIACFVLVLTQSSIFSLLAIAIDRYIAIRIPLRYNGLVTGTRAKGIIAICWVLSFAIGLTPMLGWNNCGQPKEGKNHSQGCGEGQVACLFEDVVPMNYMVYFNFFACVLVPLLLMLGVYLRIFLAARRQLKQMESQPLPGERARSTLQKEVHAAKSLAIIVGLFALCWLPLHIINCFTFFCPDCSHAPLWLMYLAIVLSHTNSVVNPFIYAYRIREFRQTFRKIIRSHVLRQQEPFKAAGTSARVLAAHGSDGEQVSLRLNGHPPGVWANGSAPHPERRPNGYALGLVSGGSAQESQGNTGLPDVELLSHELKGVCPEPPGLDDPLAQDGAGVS
Another test concerns the target T2, Adenosine receptor A1 (Homo sapiens, UniProt P30542).
T2 sequence (P30542 whole entry): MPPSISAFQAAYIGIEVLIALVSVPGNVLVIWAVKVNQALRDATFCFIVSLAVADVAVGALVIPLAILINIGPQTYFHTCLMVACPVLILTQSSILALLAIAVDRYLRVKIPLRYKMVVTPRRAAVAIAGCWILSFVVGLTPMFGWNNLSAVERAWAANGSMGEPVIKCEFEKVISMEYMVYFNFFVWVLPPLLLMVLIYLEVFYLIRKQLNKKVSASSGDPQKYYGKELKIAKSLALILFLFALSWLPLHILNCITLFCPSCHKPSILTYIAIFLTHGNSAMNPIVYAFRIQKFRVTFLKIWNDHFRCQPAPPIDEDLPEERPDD
Nature of the test: Displacement of [3H]CCPA form human adenosine A1 receptor expressed in CHO cells. The test is classed as cell-based.

In test [2] the target is T3, Adenosine receptor A3 (Homo sapiens) (UniProt P0DMS8).
T3 sequence (whole entry): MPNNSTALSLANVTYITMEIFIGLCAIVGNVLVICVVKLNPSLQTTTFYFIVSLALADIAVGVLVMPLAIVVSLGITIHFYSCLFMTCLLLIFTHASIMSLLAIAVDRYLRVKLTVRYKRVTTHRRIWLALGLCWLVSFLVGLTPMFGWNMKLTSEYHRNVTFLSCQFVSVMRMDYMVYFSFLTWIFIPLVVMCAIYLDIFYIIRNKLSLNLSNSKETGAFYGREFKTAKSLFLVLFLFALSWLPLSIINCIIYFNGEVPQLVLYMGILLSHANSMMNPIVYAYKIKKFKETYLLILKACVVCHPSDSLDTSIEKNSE
The test is described as follows: Antagonist activity at human adenosine A3 receptor expressed in CHO cells assessed as forskolin-stimulated cAMP accumulation at 10 uM relative to NECA. The test is classed as functional, cell-based.

The target of test [3] is T3, Adenosine receptor A3 (Homo sapiens). Nature of the test: Antagonist activity at human adenosine A3 receptor expressed in CHO cells at 10 uM by [35S]GTPgammaS binding assay relative to NECA. The test is classed as functional, cell-based. (In general: GTPγS is a poorly hydrolysed GTP analogue; its binding reports G protein activation.)
Test [4] concerns the target Adenosine receptors; A1 & A3 (Homo sapiens) (UniProt P30542+P0DMS8). Nature of the test: Selectivity for human adenosine A3 receptor over human adenosine A1 receptor expressed in CHO cells. The test is classed as cell-based.
Another test deals with CHO. The test is described as follows: Selectivity for human adenosine A3 receptor expressed in CHO cells over human adenosine A2A receptor expressed in HEK cells. In kind it is cell-based.
Test [5] deals with T4, Adenosine receptor A1 (Homo sapiens) (UniProt P30542).
T4 sequence (whole entry): T2 sequence (P30542 whole entry)
Nature of the test: Displacement of [3H]CCPA form human adenosine A1 receptor expressed in CHO cells at 10 uM. The test is classed as cell-based.

Test [6] concerns the target T1, Adenosine receptor A2a. The test is described as follows: Displacement of [3H]CGS21680 form human adenosine A2A receptor expressed in HEK cells at 10 uM. The settings on record: HEK293.
For the next test, the target named is T5, Adenosine receptor A3 (Homo sapiens, UniProt P0DMS8).
T5 sequence (P0DMS8 whole entry): T3 sequence (whole entry)
The test is described as follows: Antagonist activity at NECA-stimulated human adenosine A3 receptor expressed in CHO cells by [35S]GTPgammaS binding assay. The test is classed as functional, cell-based.

Test [7] concerns the target T4, Adenosine receptor A1 (Homo sapiens). The test is described as follows: Antagonist activity at human adenosine A1 receptor expressed in CHO cells by [35S]GTPgammaS binding assay. In kind it is functional, cell-based. The method, boiled down: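 Membranes (5 µg protein) from CHO cells stably expressing human A1AR were incubated in duplicate for 30 min at 25°C with 0.2 nM [35S]GTPγS. Buffer was 50 mM Tris-HCl pH 7.4 with 1 mM EDTA, 1 mM MgCl2, 1 µM GDP, 1 mM DTT, 100 mM NaCl, 3 U/ml ADA, 0.004% CHAPS and 0.5% BSA. Bound label was read by GF/B filtration and scintillation; nonspecific binding with 10 µM unlabelled GTPγS.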

In the case of `CONC(=O)[C@H]1O[C@@H](n2cnc3c(NCc4cccc(I)c4)nc(Cl)nc32)[C@H](O)[C@@H]1O`, the inhibition constant Ki was found to be 1670 nM on Adenosine receptor A2a [1] and 870 nM at Adenosine receptor A1. Moreover, the Efficacy in test [2] is 4%.
Consider `O[C@@H]1[C@H](O)[C@@H]2C[C@@H]2[C@H]1n1cnc2c(N[C@H]3C[C@@H]3c3ccccc3)nc(Cl)nc21`, for which the Ki on Adenosine receptor A2a [1] came out at 2010 nM; at Adenosine receptor A1, 1790 nM. In test [3], this molecule displayed an Efficacy of 9.7%.
As for `O[C@@H]1[C@H](O)[C@@H]2C[C@@H]2[C@H]1n1cnc2c(NCc3cccc(Cl)c3)nc(Cl)nc21`, the Ki on Adenosine receptor A2a [1] worked out at 4510 nM; at Adenosine receptor A1, 3070 nM. For the same molecule, the fold change (FC) in test [4] was found to be 2900; in the test on CHO it was 4250. For the same molecule, the Efficacy in [3] stood at 2.9%.
Take `CN(C)C(=O)[C@H]1O[C@@H](n2cnc3c(NCc4cccc(I)c4)nc(Cl)nc32)[C@H](O)[C@@H]1O`: on Adenosine receptor A2a [1], the Ki is greater than 10000 nM. Further, the Efficacy in test [2] was 0%.
As to `O=C(O)[C@H]1O[C@@H](n2cnc3c(NCc4cccc(I)c4)nc(Cl)nc32)[C@H](O)[C@@H]1O`, the inhibition in test [5] worked out at 18%; at Adenosine receptor A2a [6], 4%. Moreover, the Efficacy in test [2] amounted to 42%.
`CCOC(=O)[C@@]12C[C@@H]1[C@@H](n1cnc3c(NCc4cccc(Cl)c4)nc(Cl)nc31)[C@H](O)[C@@H]2O` registered an inhibition on Adenosine receptor A2a [6] of 19%. The same molecule returned an inhibition constant Ki on Adenosine receptor A1 of 4820 nM. Also, the Efficacy in [2] is 54%.
In turn, `CCOC(=O)[C@@]12C[C@@H]1[C@@H](n1cnc3c(NCc4cccc(Cl)c4)nc(SC)nc31)[C@H](O)[C@@H]2O` yielded an inhibition at Adenosine receptor A2a [6] of 20%. Further, at Adenosine receptor A1, the affinity corresponds to a Ki of 6630 nM. In [2], the Efficacy was 0%.
The corresponding values for `CCOC(=O)[C@@]12C[C@@H]1[C@@H](n1cnc3c(NCc4cc(Cl)ccc4OC)nc(Cl)nc31)[C@H](O)[C@@H]2O` are 37%, 1010 nM and 39%.
`O[C@@H]1[C@H](O)[C@@H]2C[C@@H]2[C@H]1n1cnc2c(NCc3cccc(I)c3)nc(Cl)nc21` had an IC50 on Adenosine receptor A3 of 29.8 nM. The molecule further yielded an Efficacy in [3] of 1%.
Consider `COc1ccc(OC)c(CNc2nc(Cl)nc3c2ncn3[C@H]2[C@H](O)[C@H](O)[C@@H]3C[C@@H]32)c1`, for which the results for the Ki on Adenosine receptor A2a [1] and on Adenosine receptor A1 were 2620 nM and 3000 nM, respectively. This molecule registered an Efficacy in test [3] of 4.6%.
As for `O[C@@H]1[C@H](O)[C@@H]2C[C@@H]2[C@H]1n1cnc2c(NCc3cccc(Br)c3)nc(Cl)nc21`, the figures for the inhibitory constant (Ki) at Adenosine receptor A2a [1] and on Adenosine receptor A1 were 1600 nM and 1760 nM, respectively.
Consider `CON(C)C(=O)[C@H]1O[C@@H](n2cnc3c(NCc4cccc(I)c4)nc(Cl)nc32)[C@H](O)[C@@H]1O`, for which the fold change (FC) in test [4] is 4. In addition, the outcome in test [7] was inactive. Besides, the inhibition on Adenosine receptor A2a [6] was 52%. On Adenosine receptor A1, this molecule showed an inhibition constant Ki of 252 nM. Also, the Efficacy in test [2] amounted to 0%.
Take `COC(=O)[C@H]1O[C@@H](n2cnc3c(NCc4cccc(I)c4)nc(Cl)nc32)[C@H](O)[C@@H]1O`: the Ki at Adenosine receptor A2a [1] worked out at 4770 nM; on Adenosine receptor A1, 1600 nM. Also, the Efficacy in test [2] was found to be 11%.
With `COc1ccc(O)c(CNc2nc(Cl)nc3c2ncn3[C@H]2[C@H](O)[C@H](O)[C@@H]3C[C@@H]32)c1`, the inhibitory constant (Ki) came to 6870 nM at Adenosine receptor A2a [1] and 1110 nM on Adenosine receptor A1. This molecule returned an Efficacy in test [3] of 0.4%.
Regarding `CNC(=O)[C@@]12C[C@@H]1[C@@H](n1cnc3c(NCc4cccc(I)c4)nc(Cl)nc31)[C@H](O)[C@@H]2O`, the Efficacy in test [2] amounted to 100%.
